The RNAGym collection of RNA variant scans (doi:10.1002/anie.201605470)

B1: Osa-1-4 twister ribozyme (parent)
chain: CCGCCUAACACUGCCAAUGCCGGUCCCAAGCCCGGAUAAAAGUGGAGGGGGCGG

Variants of: B1
Assay: self-cleavage, relative activity (ratio to wild type); higher = more cleavage; co-transcriptional
Summary of the method: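 A DNA template encoding a 54-nucleotide twister ribozyme from Oryza sativa was made so that each of the 48 positions downstream of the cleavage site carried 97 % wild-type base and 1 % of each other base. Transcription in vitro ran for 2 h at 37 °C, during which the ribozyme could cleave itself. Reverse transcription used a template-switching oligonucleotide, and the products were PCR-amplified and deep-sequenced. Each read was scored as cleaved or uncleaved by whether upstream sequence was present, and relative activity is the fraction cleaved normalised to wild type.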

Variant	self-cleavage
C32G C33U	0.07
C32G C52A	0.12
C32G C52G	0.16
C32G C52U	0.2
C32G G13A	0.04
C32G G13C	0.02
C32G G13U	0.01
C32G G19A	0.12
C32G G19C	0.03
C32G G19U	0.07
C32G G22A	0.1
C32G G22C	0.04
C32G G22U	0.07
C32G G23A	0.27
C32G G23C	0.08
C32G G23U	0.29
C32G G30A	0.03
C32G G30C	0.02
C32G G30U	0.02
C32G G34A	0.09
C32G G34C	0.06
C32G G34U	0.08
C32G G35A	0.09
C32G G35C	0.07

Variant	self-cleavage
C32G G35U	0.08
C32G G42A	0.09
C32G G42C	0.08
C32G G42U	0.04
C32G G44A	0.11
C32G G44C	0.07
C32G G44U	0.08
C32G G45A	0.05
C32G G45C	0.03
C32G G45U	0.04
C32G G47A	0.09
C32G G47C	0.04
C32G G47U	0.04
C32G G48A	0.05
C32G G48C	0.04
C32G G48U	0.03
C32G G49A	0.05
C32G G49C	0.04
C32G G49U	0.05
C32G G50A	0.1
C32G G50C	0.09
C32G G50U	0.11
C32G G51A	0.09
C32G G51C	0.05

Variant	self-cleavage
C32G G51U	0.07
C32G G53A	0.1
C32G G53C	0.06
C32G G53U	0.07
C32G G54A	0.15
C32G G54C	0.09
C32G G54U	0.25
C32G U12A	0.12
C32G U12C	0.08
C32G U12G	0.06
C32G U18A	0.14
C32G U18C	0.15
C32G U18G	0.14
C32G U24A	0.06
C32G U24C	0.05
C32G U24G	0.02
C32G U37A	0.16
C32G U37C	0.14
C32G U37G	0.19
C32G U43A	0.1
C32G U43C	0.09
C32G U43G	0.11
C32U	0.24
C32U C9A	0.02

Variant	self-cleavage
C32U C9G	0.09
C32U C9U	0.05
C32U C33A	0.04
C32U C33G	0.02
C32U C33U	0.06
C32U C52A	0.13
C32U C52G	0.15
C32U C52U	0.2
C32U G13A	0.03
C32U G13C	0.01
C32U G13U	0.01
C32U G19A	0.1
C32U G19C	0.03
C32U G19U	0.05
C32U G22A	0.09
C32U G22C	0.04
C32U G22U	0.07
C32U G23A	0.85
C32U G23C	0.03
C32U G23U	0.12
C32U G30A	0.02
C32U G30C	0.02
C32U G30U	0.02
C32U G34A	0.09

Variant	self-cleavage
C32U G34C	0.07
C32U G34U	0.08
C32U G35A	0.08
C32U G35C	0.06
C32U G35U	0.06
C32U G42A	0.08
C32U G42C	0.07
C32U G42U	0.03
C32U G44A	0.08
C32U G44C	0.09
C32U G44U	0.07
C32U G45A	0.08
C32U G45C	0.03
C32U G45U	0.04
C32U G47A	0.06
C32U G47C	0.04
C32U G47U	0.06
C32U G48A	0.03
C32U G48C	0.03
C32U G48U	0.03
C32U G49A	0.05
C32U G49C	0.03
C32U G49U	0.05
C32U G50A	0.1

Variant	self-cleavage
C32U G50C	0.09
C32U G50U	0.11
C32U G51A	0.07
C32U G51C	0.05
C32U G51U	0.05
C32U G53A	0.09
C32U G53C	0.05
C32U G53U	0.09
C32U G54A	0.1
C32U G54C	0.09
C32U G54U	0.26
C32U U12A	0.1
C32U U12C	0.08
C32U U12G	0.09
C32U U18A	0.16
C32U U18C	0.18
C32U U18G	0.22
C32U U24A	0.06
C32U U24C	0.06
C32U U24G	0.01
C32U U37A	0.21
C32U U37C	0.16
C32U U37G	0.26
C32U U43A	0.09

Variant	self-cleavage
C32U U43C	0.06
C32U U43G	0.09
C33A	0.28
C33A C9A	0.05
C33A C9G	0.08
C33A C9U	0.07
C33A C52A	0.11
C33A C52G	0.17
C33A C52U	0.28
C33A G13A	0.02
C33A G13C	0.01
C33A G13U	0.02
C33A G19A	0.07
C33A G19C	0.03
C33A G19U	0.04
C33A G22A	0.87
C33A G22C	0.22
C33A G22U	0.93
C33A G23A	0.06
C33A G23C	0.02
C33A G23U	0.04
C33A G30A	0.02
C33A G30C	0.02
C33A G30U	0.02

Variant	self-cleavage
C33A G34A	0.08
C33A G34C	0.05
C33A G34U	0.06
C33A G35A	0.07
C33A G35C	0.04
C33A G35U	0.07
C33A G42A	0.06
C33A G42C	0.06
C33A G42U	0.03
C33A G44A	0.08
C33A G44C	0.09
C33A G44U	0.1
C33A G45A	0.06
C33A G45C	0.04
C33A G45U	0.04
C33A G47A	0.04
C33A G47C	0.04
C33A G47U	0.04
C33A G48A	0.04
C33A G48C	0.05
C33A G48U	0.04
C33A G49A	0.05
C33A G49C	0.04
C33A G49U	0.04

Variant	self-cleavage
C33A G50A	0.1
C33A G50C	0.08
C33A G50U	0.1
C33A G51A	0.06
C33A G51C	0.05
C33A G51U	0.05
C33A G53A	0.08
C33A G53C	0.04
C33A G53U	0.06
C33A G54A	0.11
C33A G54C	0.07
C33A G54U	0.24
C33A U12A	0.06
C33A U12C	0.06
C33A U12G	0.06
C33A U18A	0.15
C33A U18C	0.12
C33A U18G	0.17
C33A U24A	0.05
C33A U24C	0.05
C33A U24G	0.02
C33A U37A	0.34
C33A U37C	0.14
C33A U37G	0.29

Variant	self-cleavage
C33A U43A	0.08
C33A U43C	0.06
C33A U43G	0.08
C33G	0.06
C33G C9A	0.02
C33G C9G	0.07
C33G C9U	0.04
C33G C52A	0.08
C33G C52G	0.26
C33G C52U	0.05
C33G G13A	0.03
C33G G13C	0.01
C33G G13U	0.01
C33G G19A	0.05
C33G G19C	0.02
C33G G19U	0.03
C33G G22A	0.16
C33G G22C	0.62
C33G G22U	0.87
C33G G23A	0.05
C33G G23C	0.03
C33G G23U	0.03
C33G G30A	0.02
C33G G30C	0.02

Variant	self-cleavage
C33G G30U	0.02
C33G G34A	0.06
C33G G34C	0.05
C33G G34U	0.05
C33G G35A	0.05
C33G G35C	0.03
C33G G35U	0.04
C33G G42A	0.05
C33G G42C	0.05
C33G G42U	0.02
C33G G44A	0.05
C33G G44C	0.05
C33G G44U	0.05
C33G G45A	0.04
C33G G45C	0.02
C33G G45U	0.02
C33G G47A	0.03
C33G G47C	0.03
C33G G47U	0.02
C33G G48A	0.02
C33G G48C	0.03
C33G G48U	0.02
C33G G49A	0.05
C33G G49C	0.03

Variant	self-cleavage
C33G G49U	0.02
C33G G50A	0.06
C33G G50C	0.05
C33G G50U	0.09
C33G G51A	0.06
C33G G51C	0.06
C33G G51U	0.05
C33G G53A	0.08
C33G G53C	0.03
C33G G53U	0.04
C33G G54A	0.08
C33G G54C	0.03
C33G G54U	0.1
C33G U12A	0.05
C33G U12C	0.03
C33G U12G	0.07
C33G U18A	0.07
C33G U18C	0.08
C33G U18G	0.08
C33G U24A	0.04
C33G U24C	0.04
C33G U24G	0.01
C33G U37A	0.08
C33G U37C	0.05

Variant	self-cleavage
C33G U37G	0.08
C33G U43A	0.06
C33G U43C	0.03
C33G U43G	0.06
C33U	0.88
C33U C9A	0.2
C33U C9G	0.3
C33U C9U	0.39
C33U C52A	0.84
C33U C52G	0.88
C33U C52U	0.99
C33U G13A	0.04
C33U G13C	0.02
C33U G13U	0.03
C33U G19A	0.17
C33U G19C	0.02
C33U G19U	0.06
C33U G22A	1.08
C33U G22C	0.45
C33U G22U	1
C33U G23A	0.09
C33U G23C	0.04
C33U G23U	0.04
C33U G30A	0.04

Variant	self-cleavage
C33U G30C	0.04
C33U G30U	0.03
C33U G34A	0.22
C33U G34C	0.21
C33U G34U	0.13
C33U G35A	0.49
C33U G35C	0.08
C33U G35U	0.11
C33U G42A	0.14
C33U G42C	0.08
C33U G42U	0.07
C33U G44A	0.5
C33U G44C	0.29
C33U G44U	0.53
C33U G45A	0.08
C33U G45C	0.06
C33U G45U	0.05
C33U G47A	0.08
C33U G47C	0.07
C33U G47U	0.07
C33U G48A	0.07
C33U G48C	0.05
